{"source": "paper PMC6880868", "about": "(Cancer cell, 2019)", "key": {"[1]": {"target": "T1, STAT3 (Homo sapiens, UniProt P40763)", "experiment": "STAT3 protein degradation in human cells", "type": "cell-based", "conditions": "for effect on SD-36-induced depletion of STAT3 protein: co-treatment with SD-36; for effect on the levels of STAT3 protein: 10 μM, 3 hr MOLM-16 or 24 hr SU-DHL-1", "method_in_brief": "(§1)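 Treated cells were lysed in cell lysis buffer, resolved by SDS-PAGE, transferred to PVDF and probed by immunoblotting.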"}, "[2]": {"tested_on": "MOLM-16 cells", "experiment": "RNA-seq analysis, MOLM-16", "type": "cell-based, human", "conditions": "MOLM-16, 24 hr"}, "[3]": {"target": "monomeric and dimeric STAT3 protein (Homo sapiens, UniProt P40763)", "sequence (P40763 whole entry)": "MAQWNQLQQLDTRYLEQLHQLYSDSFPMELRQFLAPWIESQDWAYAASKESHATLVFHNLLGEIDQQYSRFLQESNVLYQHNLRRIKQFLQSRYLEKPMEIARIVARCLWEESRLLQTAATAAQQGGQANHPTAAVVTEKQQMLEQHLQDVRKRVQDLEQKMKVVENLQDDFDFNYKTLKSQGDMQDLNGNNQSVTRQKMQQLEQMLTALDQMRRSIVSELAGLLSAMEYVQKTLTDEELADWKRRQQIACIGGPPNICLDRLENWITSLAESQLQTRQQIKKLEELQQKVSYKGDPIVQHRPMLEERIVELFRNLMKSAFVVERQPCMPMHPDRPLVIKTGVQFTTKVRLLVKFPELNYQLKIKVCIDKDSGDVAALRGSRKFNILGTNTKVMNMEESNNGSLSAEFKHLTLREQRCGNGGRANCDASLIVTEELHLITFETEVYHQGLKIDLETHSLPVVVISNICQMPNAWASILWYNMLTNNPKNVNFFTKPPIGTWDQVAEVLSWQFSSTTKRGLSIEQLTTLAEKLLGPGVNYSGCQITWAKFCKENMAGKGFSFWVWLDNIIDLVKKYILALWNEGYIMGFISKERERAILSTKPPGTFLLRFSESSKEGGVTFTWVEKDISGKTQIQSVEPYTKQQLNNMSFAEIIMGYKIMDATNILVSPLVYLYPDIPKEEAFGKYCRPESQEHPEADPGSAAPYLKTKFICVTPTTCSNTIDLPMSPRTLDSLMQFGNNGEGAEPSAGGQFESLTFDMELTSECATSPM", "experiment": "Native electrophoresis and immunoblotting of STAT3 monomer/dimer", "type": "cell-based", "conditions": "MOLM-16, 5 hr"}, "[4]": {"target": "T1, STAT3", "experiment": "Pharmacodynamics: STAT3 protein in xenograft tumors", "type": "in vivo, NOD/SCID mice bearing human xenograft tumors", "conditions": "100 mg/kg i.v."}, "[5]": {"tested_on": "MOLM-16 and SU-DHL-1 cell lines", "experiment": "Cell cycle analysis by flow cytometry", "type": "cell-based, human", "conditions": "1 μM, 48 hr", "method_in_brief": "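After treatment, cells were washed twice in cold PBS and fixed overnight in 50% ethanol. They were stained 1 hr at 4°C with PI (50 μg/ml) plus DNase-free RNase A (0.2 μg/ml), then analysed by flow cytometry.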"}, "[6]": {"target": "transcriptional activity of STAT3", "experiment": "STAT3-luciferase reporter assay", "type": "cell-based, human"}, "[7]": {"tested_on": "SU-DHL-1", "experiment": "RNA-seq analysis, SU-DHL-1", "type": "cell-based, human", "conditions": "SU-DHL-1, 24 hr"}, "[8]": {"target": "T1, STAT3", "experiment": "Fluorescence polarization", "type": "binding", "method_in_brief": "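Competitive fluorescence polarisation assay. Recombinant STAT3 (25 nM) was premixed 5 min with 2.5 nM 5-FAM-labelled STAT3 SH2-domain ligand. The mix was added to serially diluted test compound and read after 1 hr at room temperature. Buffer: 50 mM NaCl, 10 mM HEPES pH 7.5, 1 mM EDTA, 0.01% Triton X-100, 2 mM DTT. IC50 came from nonlinear regression and was converted to Ki.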"}, "[9]": {"tested_on": "MOLM-16 tumors", "experiment": "MOLM-16 xenograft efficacy", "type": "in vivo, NOD/SCID female mice", "conditions": "100 mg/kg twice weekly for 4 weeks", "method_in_brief": "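NOD/SCID female mice were injected subcutaneously in 5 mg/ml Matrigel with MOLM-16 (3 × 10^6), SU-DHL-1 (1 × 10^7) or SUP-M2 (1 × 10^7) cells. At about 150 mm3, mice were size-matched and randomised. Test compound or vehicle (10% PEG400 + 90% PBS) was given on the indicated schedules. Tumours were measured 2–3 times weekly, with volume = length×width²/2. TGI was calculated from group medians.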"}, "[10]": {"tested_on": "c-Myc; STAT3 Y705 phosphorylation", "experiment": "Immunoblotting of c-Myc and pSTAT3", "type": "cell-based, human", "conditions": "concentrations as high as 10 μM", "method_in_brief": "as §1"}, "[11]": {"target": "STAT1 (Homo sapiens, UniProt P42224)", "sequence (P42224 132-713)": "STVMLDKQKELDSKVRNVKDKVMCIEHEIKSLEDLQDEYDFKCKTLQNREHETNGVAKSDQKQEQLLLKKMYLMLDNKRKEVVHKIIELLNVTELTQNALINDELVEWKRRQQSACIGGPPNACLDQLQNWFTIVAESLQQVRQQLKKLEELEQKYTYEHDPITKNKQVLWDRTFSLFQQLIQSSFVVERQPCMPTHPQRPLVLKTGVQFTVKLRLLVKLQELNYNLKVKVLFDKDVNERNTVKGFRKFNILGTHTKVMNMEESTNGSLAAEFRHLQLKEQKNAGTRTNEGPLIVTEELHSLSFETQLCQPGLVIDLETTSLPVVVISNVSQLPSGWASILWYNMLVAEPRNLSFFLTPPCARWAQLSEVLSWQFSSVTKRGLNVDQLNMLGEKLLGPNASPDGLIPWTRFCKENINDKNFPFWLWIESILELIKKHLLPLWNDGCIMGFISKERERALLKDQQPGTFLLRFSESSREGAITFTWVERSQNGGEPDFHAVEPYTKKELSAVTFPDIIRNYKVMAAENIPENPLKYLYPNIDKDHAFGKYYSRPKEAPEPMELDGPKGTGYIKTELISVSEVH", "experiment": "Bio-Layer Interferometry binding, STAT1", "method_in_brief": "(§2)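 Purified recombinant human STAT proteins were biotinylated, then direct binding of the test compound was measured by Bio-Layer Interferometry to give Kd.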"}, "[12]": {"tested_on": "~5500 proteins quantified in each cell line", "experiment": "Multiplexed quantitative proteomics in cell lines", "type": "cell-based, human", "conditions": "10 μM, 2.5 hr, three cell lines, p≤0.05", "method_in_brief": "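Cells were exposed to test compound, then analysed by multiplexed quantitative proteomics. Significance was assessed by Student's t-test.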"}, "[13]": {"tested_on": "MOLM-16", "experiment": "4-day CellTiter Glo cell viability assay, MOLM-16", "type": "cell-based", "conditions": "Homo sapiens, MOLM16, 96 h, read-out: IC50, growth inhibition"}, "[14]": {"target": "DNA binding activity of STAT3 (Homo sapiens, UniProt P40763)", "sequence (P40763 whole entry)": "as the sequence (P40763 whole entry) above", "experiment": "STAT3 DNA binding activity assay on nuclear extracts", "type": "cell-based", "conditions": "10 μM, 8 hr, MOLM-16 and SU-DHL-1", "method_in_brief": "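Nuclear extraction: cells were swelled 15 min on ice in hypotonic HEPES pH 7.9/10 mM KCl buffer with DTT and phosphatase/protease inhibitors. NP-40 was added (0.5% final), and nuclei were extracted 15 min at 4°C in 0.4 M NaCl HEPES buffer, then cleared at 5,000 × g. ELISA: 5 μg extract was bound 1 hr at room temperature in TransAM STAT ELISA wells. Wells then received STAT antibody (1:1000, 1 hr), HRP secondary (1 hr) and colour development.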"}, "[15]": {"target": "T1, STAT3", "experiment": "Bio-Layer Interferometry binding, STAT3", "method_in_brief": "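Recombinant human STAT3 was biotinylated and binding measured by Bio-Layer Interferometry for Kd. Selectivity was taken from Kd values against other STATs.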"}, "[16]": {"tested_on": "leukemia and lymphoma cell lines", "experiment": "4-day CellTiter Glo cell viability assay, leukemia and lymphoma cell line panel", "type": "cell-based, human"}, "[17]": {"target": "STAT4 (Homo sapiens, UniProt Q14765)", "sequence (Q14765 133-705)": "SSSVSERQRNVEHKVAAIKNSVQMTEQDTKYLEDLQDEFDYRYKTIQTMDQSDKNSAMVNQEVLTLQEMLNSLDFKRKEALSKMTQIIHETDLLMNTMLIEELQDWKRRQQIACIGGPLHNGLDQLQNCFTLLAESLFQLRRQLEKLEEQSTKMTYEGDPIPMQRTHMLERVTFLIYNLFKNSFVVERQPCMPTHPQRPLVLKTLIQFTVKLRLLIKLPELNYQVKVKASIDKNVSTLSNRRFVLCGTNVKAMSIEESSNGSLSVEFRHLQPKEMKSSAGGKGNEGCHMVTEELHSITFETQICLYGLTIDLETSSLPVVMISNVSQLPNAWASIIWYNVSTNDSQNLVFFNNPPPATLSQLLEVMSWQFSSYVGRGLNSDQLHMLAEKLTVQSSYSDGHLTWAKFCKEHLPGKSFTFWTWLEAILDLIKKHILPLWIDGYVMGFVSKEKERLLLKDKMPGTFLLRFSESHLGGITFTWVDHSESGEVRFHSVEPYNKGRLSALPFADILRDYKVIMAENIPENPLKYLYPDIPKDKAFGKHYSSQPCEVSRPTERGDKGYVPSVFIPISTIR", "experiment": "Bio-Layer Interferometry binding, STAT4", "method_in_brief": "as §2"}, "[18]": {"conditions": "Homo sapiens, MOLM16, 24 h, read-out: IC50, transcriptional activity of STAT3"}, "[19]": {"conditions": "Homo sapiens, read-out: IC50, inhibition of transcriptional activity of STAT3"}}, "note": "Like-named read-outs stand apart in the source and are kept apart here.", "data": [{"molecule": "NS(=O)(=O)OC[C@@H]1C[C@@H](n2ccc3c(N[C@H]4CCc5ccccc54)ncnc32)C[C@@H]1O", "note": "[MLN4924, reference compound]", "values": [{"measurement": "effect on SD-36-induced depletion of STAT3 protein", "setting": "[1]", "value": "blocked"}]}, {"molecule": "CN1C(=O)CCC(N2Cc3c(C#CCCCCCC(=O)N4CC[C@H]5CC[C@@H](C(=O)N[C@@H](CCC(N)=O)C(=O)NC(c6ccccc6)c6ccccc6)N5C(=O)[C@@H](NC(=O)c5cc6cc(C(F)(F)P(=O)(O)O)ccc6[nH]5)C4)cccc3C2=O)C1=O", "note": "(stereo partly drawn) [SD-36Me, ((2-(((5S,8S,10aR)-8-(((S)-5-amino-1-(benzhydrylamino)-1,5-dioxopentan-2-yl)carbamoyl)-3-(8-(2-(1-methyl-2,6-dioxopipehdin-3-yl)-1-oxoisoindolin-4-yl)oct-7-ynoyl)-6-oxodecahydropyrrolo[1,2-a][1,5]diazocin-5-yl)carbamoyl)-1H-indol-5-yl)difluoromethyl)phosphonic acid]", "values": [{"measurement": "genes up- or down-regulated ≥2-fold (p≤0.05), total", "setting": "[2]", "value": 13, "unit": "genes"}, {"measurement": "effect on the levels of STAT3 protein", "setting": "[1]", "value": "no significant effect"}, {"measurement": "concentration diminishing STAT3 dimers", "setting": "[3]", "value": "~ 10 μM"}, {"measurement": "effect on protein levels of STAT3 in MOLM-16 tumors", "setting": "[4]", "value": "no significant effect"}, {"measurement": "cell cycle effect", "setting": "[5]", "value": "modest G1 arrest"}, {"measurement": "IC50", "setting": "[6]; read-out: IC50, transcriptional activity of STAT3, MOLM-16 STAT3-dependent luciferase reporter cell line, 24 hr", "value": "~10000", "unit": "nM"}, {"measurement": "genes differentially regulated (≥2-fold, p≤0.05)", "setting": "[7]", "value": 28, "unit": "genes"}]}, {"molecule": "CN1CC[C@H]2CC[C@@H](C(=O)N[C@@H](CCC(N)=O)C(=O)NCc3ccccc3)N2C(=O)[C@@H](NC(=O)c2cc3cc(C(F)(F)P(=O)(O)O)ccc3[nH]2)C1", "note": "[SI-108, ((2-(((5S,8S,10aR)-8-(((S)-5-amino-1-(benzylamino)-1,5-dioxopentan-2-yl)carbamoyl)-3-methyl-6-oxodecahydropyrrolo[1,2-a][1,5]diazocin-5-yl)carbamoyl)-1H-indol-5-yl)difluoromethyl)phosphonic acid]", "values": [{"measurement": "effect on SD-36-induced depletion of STAT3 protein", "setting": "[1]", "value": "blocked"}, {"measurement": "IC50", "setting": "[6]; [18]", "value": "~10000", "unit": "nM"}, {"measurement": "IC50", "setting": "[6]; [19]", "value": "~3000", "unit": "nM"}, {"measurement": "Ki", "setting": "[8]", "value": 11, "unit": "nM"}]}, {"molecule": "CC(=O)N1CC[C@H]2CC[C@@H](C(=O)N[C@@H](CCC(N)=O)C(=O)NC(c3ccccc3)c3ccccc3)N2C(=O)[C@@H](NC(=O)c2cc3cc(C(F)(F)P(=O)(O)O)ccc3[nH]2)C1", "note": "[SI-109, ((2-(((5S,8S,10aR)-3-acetyl-8-(((S)-5-amino-1-(benzhydrylamino)-1,5-dioxopentan-2-yl)carbamoyl)-6-oxodecahydropyrrolo[1,2-a][1,5]diazocin-5-yl)carbamoyl)-1H-indol-5-yl)difluoromethyl)phosphonic acid]", "values": [{"measurement": "effect on the growth of MOLM-16 tumors", "setting": "[9]", "value": "no effect"}, {"measurement": "inhibition of STAT3 Y705 phosphorylation and suppression of c-Myc expression", "setting": "[10]", "value": "ineffective"}, {"measurement": "Kd", "setting": "[11]", "value": "1000 to 2000", "unit": "nM"}, {"measurement": "proteome-wide selectivity", "setting": "[12]", "value": "no measurable effect"}, {"measurement": "IC50", "setting": "[13]", "value": "~3000", "unit": "nM"}, {"measurement": "effect on the levels of STAT3 protein", "setting": "[1]", "value": "no significant effect"}, {"measurement": "concentration diminishing STAT3 dimers", "setting": "[3]", "value": "~ 10 μM"}, {"measurement": "DNA binding activity of STAT3", "setting": "[14]", "value": "only modestly reduces"}, {"measurement": "effect on protein levels of STAT3 in MOLM-16 tumors", "setting": "[4]", "value": "no significant effect"}, {"measurement": "IC50", "setting": "[6]; [18]", "value": "~10000", "unit": "nM"}, {"measurement": "IC50", "setting": "[6]; [19]", "value": "~3000", "unit": "nM"}, {"measurement": "Kd", "setting": "[15]", "value": "~50", "unit": "nM"}, {"measurement": "binding selectivity for STAT3 over STAT1 and STAT4", "setting": "[15]; BLI Kd", "value": "~ 20 fold"}, {"measurement": "Ki", "setting": "[8]", "value": 9, "unit": "nM"}, {"measurement": "cell lines with moderate growth-inhibitory activity", "setting": "[16]; 18 leukemia and lymphoma cell lines", "value": "1 of these 18"}, {"measurement": "growth-inhibitory activity in a large number of human cancer cell lines", "setting": "[16]; initial testing", "value": "no appreciable growth-inhibitory activity"}, {"measurement": "Kd", "setting": "[17]", "value": "1000 to 2000", "unit": "nM"}]}, {"molecule": "CC(C)C[C@H](NC(=O)[C@H](CCc1ccccc1)NC(=O)CN1CCOCC1)C(=O)N[C@@H](Cc1ccccc1)C(=O)N[C@@H](CC(C)C)C(=O)[C@@]1(C)CO1", "note": "[carfilzomib, reference compound]", "values": [{"measurement": "effect on SD-36-induced depletion of STAT3 protein", "setting": "[1]", "value": "blocked"}]}, {"molecule": "NC(=O)CC[C@H](NC(=O)[C@@H]1CCC2CCCC[C@H](NC(=O)c3cc4cc(OP(=O)(O)O)ccc4[nH]3)C(=O)N21)C(=O)NCc1ccccc1", "note": "(stereo partly drawn) [compound 2, 2-((3S,6S)-3-((S)-5-Amino-1-(benzylamino)-1,5-dioxopentan-2-ylcarbamoyl)-5-oxodecahydropyrrolo[1,2-a]azocin-6-ylcarbamoyl)-1H-indol-5-yl dihydrogen phosphate]", "values": [{"measurement": "suppressing STAT3 activity in cells", "setting": "[6]; cells", "value": "ineffective"}, {"measurement": "Ki", "setting": "[8]", "value": 39, "unit": "nM"}]}, {"molecule": "NC(=O)CC[C@H](NC(=O)[C@@H]1CCC2CCCC[C@H](NC(=O)c3cc4cc(C(F)(F)P(=O)(O)O)ccc4[nH]3)C(=O)N21)C(=O)NCc1ccccc1", "note": "(stereo partly drawn) [compound 3, (2-((3S,6S)-3-((S)-5-Amino-1-(benzylamino)-1,5-dioxopentan-2-ylcarbamoyl)-5-oxodecahydropyrrolo[1,2-a]azocin-6-ylcarbamoyl)-1H-indol-5-yl)difluoromethylphosphonic acid]", "values": [{"measurement": "Ki", "setting": "[8]", "value": 7, "unit": "nM"}, {"measurement": "binding potency relative to compound 2", "setting": "[8]; Ki ratio", "value": 5, "unit": "times"}]}, {"molecule": "Nc1cccc2c1CN(C1CCC(=O)NC1=O)C2=O", "note": "(centres unmarked) [lenalidomide, reference compound]", "values": [{"measurement": "IC50", "setting": "[13]", "value": "~4000", "unit": "nM"}, {"measurement": "effect on SD-36-induced depletion of STAT3 protein", "setting": "[1]", "value": "blocked"}, {"measurement": "effect on STAT3 transcriptional activity", "setting": "[6]; MOLM-16 STAT3 reporter, 24 hr", "value": "no significant effect"}, {"measurement": "IC50", "setting": "[16]; Homo sapiens, read-out: IC50, proliferation", "value": "> 10000", "unit": "nM"}]}]}
